{"source": "paper PMC2757127", "about": "(Platelets, 2008)", "assay_type_in_all_cases": "cell-based", "key": {"[1]": {"biological_target": "LPA4 (Homo sapiens, UniProt Q99677)", "sequence (Q99677 whole entry)": "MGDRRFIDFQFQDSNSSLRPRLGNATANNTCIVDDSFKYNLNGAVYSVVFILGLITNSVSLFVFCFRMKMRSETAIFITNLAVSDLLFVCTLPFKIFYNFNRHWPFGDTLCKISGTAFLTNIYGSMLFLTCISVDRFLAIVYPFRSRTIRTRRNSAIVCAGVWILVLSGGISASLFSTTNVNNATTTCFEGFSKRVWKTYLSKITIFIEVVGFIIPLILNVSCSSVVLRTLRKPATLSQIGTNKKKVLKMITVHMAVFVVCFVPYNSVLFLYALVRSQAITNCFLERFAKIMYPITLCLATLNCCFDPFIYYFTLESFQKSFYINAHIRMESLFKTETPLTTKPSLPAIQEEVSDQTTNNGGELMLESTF", "assay": "LPA-elicited Ca2+ transients in CHO cells stably expressing LPA4", "conditions": "for Effect on LPA4: Table II, heterologously expressed LPA4"}, "[2]": {"biological_target": "LPA2 (Homo sapiens, UniProt Q9HBW0)", "sequence (Q9HBW0 whole entry)": "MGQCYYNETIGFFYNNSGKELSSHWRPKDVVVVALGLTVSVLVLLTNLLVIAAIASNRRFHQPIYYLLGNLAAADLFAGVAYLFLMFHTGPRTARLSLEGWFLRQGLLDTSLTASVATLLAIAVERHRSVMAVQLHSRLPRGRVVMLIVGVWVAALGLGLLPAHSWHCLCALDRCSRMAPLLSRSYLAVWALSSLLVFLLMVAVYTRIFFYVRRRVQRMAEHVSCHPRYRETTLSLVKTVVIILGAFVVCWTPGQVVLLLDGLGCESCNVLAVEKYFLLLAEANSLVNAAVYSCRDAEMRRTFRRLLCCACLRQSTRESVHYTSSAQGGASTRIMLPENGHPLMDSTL", "assay": "LPA-elicited Ca2+ transients in RH7777 cells stably expressing LPA2", "conditions": "for Effect on LPA2: heterologously expressed LPA2"}, "[3]": {"biological_target": "LPA1 (Homo sapiens, UniProt Q92633)", "sequence (Q92633 whole entry)": "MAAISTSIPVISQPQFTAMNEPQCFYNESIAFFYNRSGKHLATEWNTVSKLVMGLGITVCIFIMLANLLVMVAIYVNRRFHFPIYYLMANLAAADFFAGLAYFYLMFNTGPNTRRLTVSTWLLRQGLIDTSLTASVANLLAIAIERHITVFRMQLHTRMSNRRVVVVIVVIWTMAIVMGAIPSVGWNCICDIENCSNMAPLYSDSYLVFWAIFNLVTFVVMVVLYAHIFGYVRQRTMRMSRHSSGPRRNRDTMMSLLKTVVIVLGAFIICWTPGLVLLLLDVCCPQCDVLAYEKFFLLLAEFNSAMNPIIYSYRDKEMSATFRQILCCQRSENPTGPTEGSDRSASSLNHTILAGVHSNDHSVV", "assay": "LPA-elicited Ca2+ transients in RH7777 cells stably expressing LPA1", "conditions": "for Effect on LPA1: heterologously expressed LPA1", "how_it_was_run": "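RH7777 cells stably expressing receptor, seeded on poly-L-lysine-coated wells at 5 × 10^4 cells/well overnight. Serum-starved 6 h in modified Krebs buffer (pH 7.4), loaded with Fura-2 AM for 35 min with 2% pluronic acid. Ca2+ recorded as the ratio of 520 nm emission at 340/380 nm excitation. Albumin arm: 15 µM BSA for 5 min before LPA. Quadruplicate.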"}, "[4]": {"biological_target": "LPA5 (Homo sapiens, UniProt Q9H1C0)", "sequence (Q9H1C0 whole entry)": "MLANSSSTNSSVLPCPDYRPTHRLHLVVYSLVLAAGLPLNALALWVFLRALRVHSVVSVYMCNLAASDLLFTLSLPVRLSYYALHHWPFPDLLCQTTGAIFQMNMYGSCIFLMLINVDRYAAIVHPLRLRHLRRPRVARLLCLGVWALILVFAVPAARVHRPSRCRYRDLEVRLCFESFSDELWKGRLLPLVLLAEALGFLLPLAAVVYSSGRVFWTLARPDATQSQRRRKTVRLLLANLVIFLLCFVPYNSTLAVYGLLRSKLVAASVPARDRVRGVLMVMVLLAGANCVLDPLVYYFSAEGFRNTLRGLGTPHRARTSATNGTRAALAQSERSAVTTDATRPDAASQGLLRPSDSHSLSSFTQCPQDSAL", "assay": "LPA-elicited Ca2+ transients in RH7777 cells transiently transfected with LPA5", "conditions": "for Effect on LPA5: heterologously expressed LPA5; for Emax: relative to LPA 18:1"}, "[5]": {"biological_target": "T1, LPA3 (Homo sapiens, UniProt Q9UBY5)", "T1 sequence (Q9UBY5 1-353)": "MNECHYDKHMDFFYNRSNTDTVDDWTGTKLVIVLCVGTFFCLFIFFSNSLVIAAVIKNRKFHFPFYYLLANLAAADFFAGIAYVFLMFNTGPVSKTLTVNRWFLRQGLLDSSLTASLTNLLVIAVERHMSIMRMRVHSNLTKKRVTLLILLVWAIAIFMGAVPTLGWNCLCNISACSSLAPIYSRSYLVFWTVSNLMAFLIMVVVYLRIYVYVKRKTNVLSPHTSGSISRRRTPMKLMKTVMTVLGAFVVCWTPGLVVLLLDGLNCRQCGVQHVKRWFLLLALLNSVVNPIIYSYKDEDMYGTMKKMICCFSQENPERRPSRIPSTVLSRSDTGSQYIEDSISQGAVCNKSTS", "assay": "LPA-elicited Ca2+ transients in RH7777 cells stably expressing LPA3", "conditions": "for Effect on LPA3: heterologously expressed LPA3"}, "[6]": {"system": "human platelets", "assay": "Measurement of platelet cAMP", "conditions": "LPA 0.02–40 µM, 30 s–15 min; iloprost 50 nM, 1 minute", "how_it_was_run": "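Human platelets from PRP pretreated with acetylsalicylic acid 1 mM and apyrase 0.3 U/mL (15 min, 37°C), washed, resuspended at 400,000/µL in HEPES buffer with glucose and apyrase (pH 7.4). Stirred suspensions were warmed 2 min at 37°C, then exposed to agonist for the set time. cAMP was measured by enzyme immunoassay. Mean ± SD, n=3 donors; Student's test, P 0.05.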"}, "[7]": {"system": "washed human platelets", "assay": "Platelet shape change", "conditions": "read-out: Platelets EC50, Table IV, n=4, mean ± SD", "how_it_was_run": "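Washed human platelets were prepared from aspirin (1 mM)/apyrase-treated PRP and resuspended at 400,000/µL in HEPES buffer (pH 7.4) with glucose and 0.6 U/mL apyrase. Stirred at 1100 rpm and 37°C for 2 min, then given increasing agonist concentrations in methanol or FAF-BSA buffer (lipid:BSA 4:1). Shape change read as the fall in light transmission in an aggregometer. Four donors.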"}, "[8]": {"conditions": "read-out: LPA5 transiently transfected RH7777 cells EC50, Table IV, mean ± SD"}, "[9]": {"conditions": "15µM FAF-BSA, 5 min pre-incubation"}}, "note": "Read-outs that look alike come from different tables or passages of the source."}
{"compound": "CCCCCCCCCCCCCCCC(=O)N[C@@H](Cc1ccc(OP(=O)(O)O)cc1)C(=O)O", "note": "[NPTPA, N-palmitoyl-tyrosine phosphoric acid]", "values": [{"measurement": "Effect on LPA4", "setting": "[1]", "result": "No effect"}, {"measurement": "Effect on LPA2", "setting": "[2]; Table II", "result": "No effect"}, {"measurement": "Effect on LPA1", "setting": "[3]; Table II", "result": "Antagonist"}, {"measurement": "Ki", "setting": "[3]; Table II, LPA1, inhibitory binding constant", "result": 530, "unit": "nM"}, {"measurement": "Ki", "setting": "[3]; read-out: Ki at LPA1, text b35", "result": 533, "unit": "nM"}, {"measurement": "Effect on LPA5", "setting": "[4]; Table II", "result": "Partial agonist"}, {"measurement": "Emax", "setting": "[4]; Table II, LPA5", "result": 72.0, "unit": "%"}, {"measurement": "Effect on LPA3", "setting": "[5]; Table II", "result": "No effect"}]}
{"compound": "CCCCCCCCCCCCCCCCOC[C@@H](O)COP(=O)(O)O", "note": "[alkyl-LPA 16:0]", "values": [{"measurement": "Change in platelet cAMP levels", "setting": "[6]", "result": "did not affect"}, {"measurement": "EC50", "setting": "[4]; [8]", "result": "4.1 ± 2.1", "unit": "nM"}, {"measurement": "EC50", "setting": "[7]", "result": "4.6 ± 0.98", "unit": "nM"}]}
{"compound": "CCCCCCCCCCCCCCCC(=O)OC[C@@H](O)COP(=O)(O)O", "note": "[acyl-LPA 16:0]", "values": [{"measurement": "Change in platelet cAMP levels", "setting": "[6]", "result": "did not affect"}]}
{"compound": "CC#CCC(C)[C@H](O)/C=C/[C@@H]1[C@H]2C/C(=C/CCCC(=O)O)C[C@H]2C[C@H]1O", "note": "(stereo partly drawn) [iloprost]", "values": [{"measurement": "Change in platelet cAMP levels", "setting": "[6]", "result": "robust increase"}]}
{"compound": "CCCCCCCCCCCCCCCCCCOC[C@@H](O)COP(=O)(O)O", "note": "[alkyl-LPA 18:0]", "values": [{"measurement": "EC50", "setting": "[4]; [8]", "result": "69.9 ± 21.4", "unit": "nM"}, {"measurement": "EC50", "setting": "[7]", "result": "20.2 ± 17.5", "unit": "nM"}]}
{"compound": "fatty acid free bovine serum albumin [FAF-BSA]", "values": [{"measurement": "Inhibition of LPA4 activation", "setting": "[1]; [9]", "result": 40, "unit": "%"}, {"measurement": "Effect on activation of LPA2 by LPA", "setting": "[2]; [9]", "result": "did not inhibit"}, {"measurement": "Effect on activation of LPA1 by LPA", "setting": "[3]; [9]", "result": "did not inhibit"}, {"measurement": "Effect on activation of LPA5 by LPA", "setting": "[4]; [9]", "result": "did not inhibit"}, {"measurement": "Effect on activation of LPA3 by LPA", "setting": "[5]; [9]", "result": "did not inhibit"}]}
{"compound": "CCCCCCCCCCCCCCCC(=O)N[C@@H](COP(=O)(O)O)C(=O)O", "note": "[NPSPA, N-palmitoyl-serine phosphoric acid]", "values": [{"measurement": "Effect on LPA4", "setting": "[1]", "result": "No effect"}, {"measurement": "Effect on LPA2", "setting": "[2]; Table II", "result": "Partial agonist"}, {"measurement": "EC50", "setting": "[2]; Table II, LPA2", "result": 11900, "unit": "nM"}, {"measurement": "Emax", "setting": "[2]; Table II, LPA2, relative to LPA 18:1", "result": 46, "unit": "%"}, {"measurement": "Effect on LPA1", "setting": "[3]; Table II", "result": "Partial agonist"}, {"measurement": "EC50", "setting": "[3]; Table II, LPA1", "result": 740, "unit": "nM"}, {"measurement": "Emax", "setting": "[3]; Table II, LPA1, relative to LPA 18:1", "result": 63, "unit": "%"}, {"measurement": "Effect on LPA5", "setting": "[4]; Table II", "result": "Partial agonist"}, {"measurement": "EC50", "setting": "[4]; Table II, LPA5", "result": 420, "unit": "nM"}, {"measurement": "Emax", "setting": "[4]; Table II, LPA5", "result": 23, "unit": "%"}, {"measurement": "Effect on LPA3", "setting": "[5]; Table II", "result": "Partial agonist"}, {"measurement": "EC50", "setting": "[5]; Table II, LPA3", "result": 730, "unit": "nM"}, {"measurement": "Emax", "setting": "[5]; Table II, LPA3, relative to LPA 18:1", "result": 81, "unit": "%"}]}
